Measurements published in ChEMBL document CHEMBL3351585, “Design, synthesis and biological evaluation of novel peptides with anti-cancer and drug resistance-reversing activities” (Eur J Med Chem, 2015).
The source made the active and inactive calls. The rule behind the calls is not given here.

Tests used:
MCF7 [1] = assay: Induction of mitochondrial membrane potential depolarization in human MCF7 cells at 8 uM incubated for 2 hrs by JC1 staining; assay type: functional, cell-based
Summary of the method: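 MCF-7 cells plated at 1 × 10^5 per well, grown 24 h, then exposed to peptide for 2 h. Mitochondrial membrane potential was assessed with a JC-1 mitochondrial membrane potential kit. Green (monomer) and red (J-aggregate) fluorescence were imaged, with merged orange taken as normal potential.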

MCF7 [2] = assay: Induction of cytochrome c release in human MCF7 cells at 8 uM incubated for 2 hrs by ELISA method (reference value: 364.2 +/- 20.5 ng); assay type: functional
K562 = assay: Anticancer activity against human K562 cells after 48 hrs by MTT assay; assay type: functional, cell-based; details: K562, 48 h
Summary of the method: (§1)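 Cells grown in RPMI1640 with 10% heat-inactivated FBS and 1% penicillin-streptomycin at 37 °C, 5% CO2. Log-phase cells were seeded at 5 × 10^3/well 24 h before treatment, exposed to a range of peptide concentrations for 48 h, then given MTT for 4 h. Formazan was dissolved in DMSO and A490 read. Survival was computed relative to untreated wells, and IC50 taken from the survival curve.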

[3] = Increase in adriamycin uptake in human K562/ADR cells at 1 uM after 2.5 hrs by fluorescence spectrophotometry; assay type: ADME, cell-based
Summary of the method: (§2)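 2 × 10^5 MCF-7/ADM or K562/ADM cells were co-incubated 2.5 h with ADM plus peptide, or with verapamil as comparator. After washing in cold PBS, cells were lysed in 0.75 M HCl/0.2% Triton X-100 in isopropanol. Lysate ADM fluorescence was measured by spectrofluorometry at ex 460/em 610 nm.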

MCF7 [4] = assay: Antimigratory activity in human MCF7 cells assessed as inhibition of cell migration at 1 uM incubated for 48 hrs by wound healing assay; assay type: functional, cell-based
Summary of the method: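 MCF-7 cells were seeded at 2 × 10^5/well and grown 24 h to 90% confluence. A cell-free gap was scratched, and cells migrated in serum-free medium with peptide for 48 h. Wound closure was photographed at 0 h and 48 h.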

[5] = Anticancer activity against human MCF7/ADR cells after 48 hrs by MTT assay; assay type: functional, cell-based; details: NCI/ADR-RES; summary of the method: as §1
[6] = Increase in adriamycin uptake in human K562/ADR cells at 1 uM after 2.5 hrs by fluorescence microscopy; assay type: ADME, cell-based
Summary of the method: (§3)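 2 × 10^5 MCF-7/ADM or K562/ADM cells were co-incubated 2.5 h with ADM plus peptide, or with verapamil as comparator. Cells were washed with cold PBS and ADM fluorescence was imaged by fluorescence microscopy.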

MCF7 [7] = assay: Induction of cell membrane alteration in human MCF7 cells at 8 uM incubated for 30 mins by acridine orange/ethidium bromide double staining method; assay type: functional, cell-based
Summary of the method: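 MCF-7 cells were plated at 1 × 10^5/well and grown 24 h, then given peptide for 30 min. Cells were washed twice with PBS and stained 10 min in the dark with cold PBS containing acridine orange and ethidium bromide. Excess dye was washed off, then cells were imaged by fluorescence microscopy. Red EB staining marks membrane-compromised cells.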

[8] = Retention time of the compound by UPLC method; assay type: physicochemical
MCF7 [9] = assay: Induction of cytochrome c release in mitochondria of human MCF7 cells at 8 uM incubated for 2 hrs by ELISA method (reference value: 347.8 +/- 14.5 ng); assay type: functional
[10] = Drug uptake in cytosol of human MCF7 cells at 8 uM incubated for 5 mins or 30 mins by fluorescein isothiocyanate labeling based fluorescence microscopy; assay type: ADME, cell-based
Summary of the method: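 MCF-7 cells were plated at 1 × 10^5/well and grown 24 h, then exposed to FITC-labeled peptides for 5 min or 30 min. Cells were washed three times with cold PBS, and intracellular fluorescence was imaged by fluorescence microscopy.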

[11] = Increase in adriamycin uptake in human MCF7/ADR cells at 1 uM after 2.5 hrs by fluorescence microscopy; assay type: ADME, cell-based; details: nci/adr-res; summary of the method: as §3
NCI/ADR-RES [12] = assay: Potentiation of adriamycin-induced cytotoxicity against human MCF7/ADR cells at 1 uM after 48 hrs by MTT assay; assay type: functional, cell-based
Summary of the method: (§4)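 ADM-resistant MCF-7/ADM or K562/ADM cells, grown in RPMI1640 with 10% FBS at 37 °C and 5% CO2, were seeded at 1 × 10^4 per well and held 24 h. Fixed peptide was added, followed by graded ADM concentrations, for 48 h. MTT was then given for 4 h at 37 °C, formazan dissolved in DMSO and absorbance read at 570 nm. Verapamil served as positive control.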

[13] = Anticancer activity against human K562/ADR cells after 48 hrs by MTT assay; assay type: functional, cell-based; summary of the method: as §1
MCF7 [14] = assay: Induction of cytochrome c release in extracellular region of human MCF7 cells at 8 uM incubated for 2 hrs by ELISA method (reference value: 15.7 +/- 0.77 ng); assay type: functional
K562/Adr [15] = assay: Potentiation of adriamycin-induced cytotoxicity against human K562/ADR cells at 1 uM after 48 hrs by MTT assay; assay type: functional, cell-based; summary of the method: as §4
MCF7 [16] = assay: Antimigratory activity in human MCF7 cells assessed as inhibition of cell migration at 1 uM incubated for 48 hrs by transwell migration assay; assay type: functional, cell-based
Summary of the method: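 Transwell chambers with a porous membrane separating upper and lower compartments. 4 × 10^4 MCF-7 cells were placed in the upper chamber in peptide-containing medium and incubated 48 h. Cells that reached the lower membrane surface were counted.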

[17] = Cytotoxicity against human GES-1 cells after 48 hrs by MTT assay; assay type: cell-based; details: GES1, 48 h; summary of the method: as §1
MCF7 [18] = assay: Induction of cell membrane morphology changes in human MCF7 cells at 8 uM incubated for 30 mins by scanning electron microscopy; assay type: functional, cell-based
Summary of the method: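 MCF-7 cells were grown 24 h on coverslips at 1 × 10^5/well and exposed to peptide for 30 min. Cells were gently PBS-washed, fixed in 2.5% glutaraldehyde, and examined by scanning electron microscopy.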

MCF7 [19] = assay: Anticancer activity against human MCF7 cells after 48 hrs by MTT assay; assay type: functional, cell-based; details: MCF7, 48 h; summary of the method: as §1
MCF7 [20] = assay: Induction of cytochrome c release in cytoplasm of human MCF7 cells at 8 uM incubated for 2 hrs by ELISA method (reference value: 44.1 +/- 2.7 ng); assay type: functional
[21] = Toxicity in rabbit erythrocytes assessed as induction of hemolysis at 160 uM incubated for 1 hr by microplate reader assay; assay type: cell-based, Oryctolagus cuniculus; details: erythrocyte
Summary of the method: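 Rabbit red blood cells in PBS were mixed 1:1 by volume with peptide solution and incubated 1 h at 37 °C, then spun at 1000 g for 5 min. Hemoglobin in the supernatant was read at 540 nm. PBS defined 0% hemolysis and 0.1% Triton X-100 defined 100%.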

[22] = Increase in adriamycin uptake in human MCF7/ADR cells at 1 uM after 2.5 hrs by fluorescence spectrophotometry; assay type: ADME, cell-based; details: nci/adr-res; summary of the method: as §2
NCI/ADR-RES [23] = assay: Potentiation of adriamycin-induced cytotoxicity against human MCF7/ADR cells at 10 uM after 48 hrs by MTT assay; assay type: functional, cell-based; summary of the method: as §4
[24] = Increase in adriamycin uptake in human K562/ADR cells at 10 uM after 2.5 hrs by fluorescence microscopy; assay type: ADME, cell-based; summary of the method: as §3
[25] = Increase in adriamycin uptake in human MCF7/ADR cells at 10 uM after 2.5 hrs by fluorescence spectrophotometry; assay type: ADME, cell-based; details: nci/adr-res; summary of the method: as §2
[26] = Increase in adriamycin uptake in human K562/ADR cells at 10 uM after 2.5 hrs by fluorescence spectrophotometry; assay type: ADME, cell-based; summary of the method: as §2
K562/Adr [27] = assay: Potentiation of adriamycin-induced cytotoxicity against human K562/ADR cells at 10 uM after 48 hrs by MTT assay; assay type: functional, cell-based; summary of the method: as §4
[28] = Increase in adriamycin uptake in human MCF7/ADR cells at 10 uM after 2.5 hrs by fluorescence microscopy; assay type: ADME, cell-based; details: nci/adr-res; summary of the method: as §3

For H-VKRFKKFFRKLKKKV-NH2, the Activity (MCF7 [1]) was “Active”, the Activity (MCF7 [2]) was 359.1 ng and the IC50 (K562) was 5.5 µM. For the same compound, the Activity [3] was “Active”, the inhibition (MCF7 [4]) was “Active” and the IC50 [5] was 8.6 µM. For the same compound, the Activity [6] was “Active”, the Activity (MCF7 [7]) was “Active” and the Retention_time [8] was 3.22 min. The Activity (MCF7 [9]) was 303.2 ng, the Drug uptake [10] was “Active” and the Activity [11] was “Active”. The Activity (NCI/ADR-RES [12]) was “Active”, the IC50 [13] was 5.5 µM and the Activity (MCF7 [14]) was 15 ng. The Activity (K562/Adr [15]) was “Active”, the inhibition (MCF7 [16]) was “Active” and the IC50 [17] was 123 µM. For the same compound, the Activity (MCF7 [18]) was “Active”, the IC50 (MCF7 [19]) was 8.3 µM and the Activity (MCF7 [20]) was 59.6 ng. For the same compound, the Activity [21] was “Non-toxic” and the Activity [22] was “Active”.

For `COc1ccc(CCN(C)CCCC(C#N)(c2ccc(OC)c(OC)c2)C(C)C)cc1OC` (centres undefined) [VERAPAMIL], the Activity (NCI/ADR-RES [23]) was “Active”, the Activity [24] was “Active” and the Activity [25] was “Active”. For the same compound, the Activity [26] was “Active”, the Activity (K562/Adr [27]) was “Active” and the Activity [28] was “Active”.
